Each structure is given as a SMILES string. In brackets after ≈: the same amount, converted by molar mass.

Experimental findings from ChEMBL document CHEMBL1687807, “Effect of N-1/c-8 ring fusion and C-7 ring structure on fluoroquinolone lethality” (2010) are described below.

Format in all cases: functional
For assay [1], the system named is Escherichia coli. In words: Bacteriostatic activity against Escherichia coli K-12 DM4100. Summed up: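 MIC by broth dilution: E. coli K-12 DM4100 at 10^4 to 10^5 cells/ml in LB liquid medium with serial 2-fold dilutions of quinolone, incubated at 37°C. Drug stock dilutions made in sterile distilled water.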
In assay [2] the test system is Escherichia coli. In words: Bactericidal activity against Escherichia coli K-12 DM4100 after 2 hrs in presence of protein synthesis inhibitor chloramphenicol treated 10 mins before compound challenge. Summed up:
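Midlog E. coli grown aerobically at 37°C in LB. Chloramphenicol added to 20 μg/ml 10 min before quinolone, then 2 h further incubation. Cells diluted in growth medium and plated on drug-free agar, then incubated overnight at 37°C for CFU counts. Percent survival is relative to CFU at quinolone addition.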

Assay [3] relates to Escherichia coli. The assay is described as follows: Ratio of LD99 for Escherichia coli K-12 DM4100 to MIC for Escherichia coli K-12 DM4100. Summed up: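 MIC: 10^4 to 10^5 cells/ml incubated at 37°C in LB broth with serial 2-fold quinolone dilutions. Lethality: midlog cultures grown aerobically at 37°C and exposed to quinolone for 2 h, then plated on drug-free agar overnight for CFU. Survival is expressed as percent of CFU at drug addition.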

For orientation: MIC means the smallest concentration in the dilution series that meets the test's criterion for growth inhibition. Higher therefore signals a need for much substance. Regarding `COc1c(N2C[C@@H]3CCCN[C@@H]3C2)c(F)cc2c(=O)c(C(=O)O)cn(C3CC3)c12` [MOXIFLOXACIN], in the assay with Escherichia coli [1], the MIC worked out at 0.125 µg/mL (≈ 0.311 µM). Also, in the assay with Escherichia coli [2], the LD99 was found to be 0.5 µg/mL. In addition, in the assay on Escherichia coli [3], the Ratio is recorded as 4.
On the same counts, the results for `CCN1CCN(c2c(F)cc3c(=O)c(C(=O)O)cn(C4CC4)c3c2OC)CC1` are 0.1 µg/mL (≈ 0.257 µM), 0.14 µg/mL and 1.4.
In the case of `C[C@H]1COc2c(N3CCN(C)CC3)c(F)cc3c(=O)c(C(=O)O)cn1c23.C[C@H]1COc2c(N3CCN(C)CC3)c(F)cc3c(=O)c(C(=O)O)cn1c23.O` [LEVOFLOXACIN], the MIC with Escherichia coli [1] was found to be 0.2 µg/mL. Besides, the LD99 in the assay with Escherichia coli [2] was 0.8 µg/mL. Further, the Ratio in the assay on Escherichia coli [3] is 4.
`CCC1CN(c2c(F)cc3c(=O)c(C(=O)O)cn(C4CC4)c3c2OC)CCN1` (stereo not given) returned a minimum inhibitory concentration (MIC) in the assay with Escherichia coli [1] of 0.16 µg/mL (≈ 0.411 µM). In the assay with Escherichia coli [2], the LD99 came out at 0.8 µg/mL. Further, the Ratio with Escherichia coli [3] came out at 5.
On to `COc1c(N2CCNCC2)c(F)cc2c(=O)c(C(=O)O)cn(C3CC3)c12`, for which the minimum inhibitory concentration (MIC) in the assay with Escherichia coli [1] worked out at 0.031 µg/mL (≈ 0.0858 µM). Besides, in the assay with Escherichia coli [2], the LD99 amounted to 0.04 µg/mL. Further, the Ratio in the assay with Escherichia coli [3] turned out to be 1.3.
Regarding `CCC1CN(c2c(F)cc3c(=O)c(C(=O)O)cn4c3c2OC[C@@H]4C)CCN1` (stereo not given in full), the MIC against Escherichia coli [1] stood at 0.25 µg/mL (≈ 0.666 µM). Also, in the assay with Escherichia coli [2], the LD99 is 0.5 µg/mL. Moreover, in the assay with Escherichia coli [3], the Ratio stood at 2.
On to `C[C@H]1COc2c(N3C[C@@H]4CCCN[C@@H]4C3)c(F)cc3c(=O)c(C(=O)O)cn1c23`, for which, in the assay with Escherichia coli [1], 0.125 µg/mL (≈ 0.323 µM) was the least that counted as inhibitory (MIC). In addition, the LD99 in the assay with Escherichia coli [2] worked out at 0.25 µg/mL. Besides, the Ratio in the assay with Escherichia coli [3] was found to be 2.
`C[C@H]1COc2c(C3(N)CC3)c(F)cc3c(=O)c(C(=O)O)cn1c23` [PAZUFLOXACIN] showed an MIC in the assay with Escherichia coli [1] of 0.02 µg/mL (≈ 0.0628 µM). The LD99 with Escherichia coli [2] was 0.08 µg/mL. In addition, the Ratio in the assay with Escherichia coli [3] turned out to be 4.
Take `CN1CCN(c2c(F)cc3c(=O)c(C(=O)O)cn4c3c2SCC4)CC1` [RUFLOXACIN]: 1 µg/mL (≈ 2.75 µM) was the least that counted as inhibitory in the assay on Escherichia coli [1] (MIC). Also, the LD99 in the assay on Escherichia coli [2] was determined as 7 µg/mL. Also, the Ratio in the assay with Escherichia coli [3] is 7.
As to `C[C@H]1COc2c(N3CCNCC3)c(F)cc3c(=O)c(C(=O)O)cn1c23` [N-DESMETHYL LEVOFLOXACIN], the MIC against Escherichia coli [1] worked out at 1 µg/mL (≈ 2.88 µM). The LD99 in the assay with Escherichia coli [2] amounted to 1.2 µg/mL. For the same compound, the Ratio with Escherichia coli [3] was 1.2.
As for `CC1CN(c2c(F)cc3c(=O)c(C(=O)O)cn4c3c2OC[C@@H]4C)CCN1` (stereo not given in full), the MIC against Escherichia coli [1] came out at 0.31 µg/mL (≈ 0.858 µM). Moreover, the LD99 in the assay on Escherichia coli [2] came to 0.74 µg/mL. Further, the Ratio in the assay with Escherichia coli [3] was 2.4.
`COc1c(N2CCNC(C)C2)c(F)cc2c(=O)c(C(=O)O)cn(C3CC3)c12` (stereo not given) [GATIFLOXACIN]: the minimal inhibitory concentration (MIC) against Escherichia coli [1] is 0.04 µg/mL (≈ 0.107 µM). The LD99 in the assay with Escherichia coli [2] was determined as 0.2 µg/mL. In the assay on Escherichia coli [3], the Ratio was 5.
As to `CN1CCN(c2c(F)cc3c(=O)c(C(=O)O)cn4c3c2OCN4C)CC1` [MARBOFLOXACIN], in the assay on Escherichia coli [1], the MIC came to 0.02 µg/mL (≈ 0.0552 µM). Also, the LD99 with Escherichia coli [2] was 0.06 µg/mL. Also, in the assay on Escherichia coli [3], the Ratio is recorded as 3.
`COc1c(N2CCN(C)CC2)c(F)cc2c(=O)c(C(=O)O)cn(C3CC3)c12`: it took 0.062 µg/mL (≈ 0.165 µM) to inhibit growth against Escherichia coli [1] (MIC). Also, the LD99 with Escherichia coli [2] was found to be 0.2 µg/mL. The Ratio with Escherichia coli [3] is reported as 3.2.
The corresponding values for `CCN1CCN(c2c(F)cc3c(=O)c(C(=O)O)cn4c3c2OC[C@@H]4C)CC1` are 0.75 µg/mL (≈ 2 µM), 1.5 µg/mL and 2.
